The source made the active and inactive calls. No cut-off for these calls is given here.
Experiments:
Hepatitis B virus [1] = assay: Antiviral activity against HBV infected in human HepG2.117 cells by qPCR analysis; format: functional, organism-based
Procedure, shortened: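 HepG2.117 cells (integrated genotype D HBV genome, Tet-off promoter; kept in 1 μg/mL doxycycline) were seeded at 20,000 cells/well and given serial compound dilutions (2% DMSO) for 3 days at 37 °C. Lysates were taken in 0.33% NP40. Intracellular HBV DNA was quantified by qPCR and EC50/EC90 derived. For serum shift, 40% human serum was present during incubation. Mean ± SEM, n=3 (serum) or 13.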

[2] = Clearance in mouse; format: ADME, organism-based; settings: in vivo
[3] = Metabolic stability in human liver microsomes assessed as half life at 1 uM incubated upto 60 mins in presence of NADPH; format: ADME, Microsome
Procedure, shortened: (§1)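 Compound at 1 μM incubated at 37 °C with liver microsomes of each species for 0, 15, 30 and 60 min, with and without NADPH; half-life determined.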

[4] = Metabolic stability in mouse liver microsomes assessed as half life at 1 uM incubated upto 60 mins in presence of NADPH; format: ADME, Microsome; procedure, shortened: as §1
hERG (KCNH2) = hERG (KCNH2) (Homo sapiens, UniProt Q12809); assay: Inhibition of hERG expressed in mammalian cells at 10 uM by automated patch-clamp technique relative to control; format: toxicity, cell-based; settings: mammalian cells expressing hERG
Procedure, shortened: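 Currents of hERG, Nav1.5 or Cav1.2 channels expressed in mammalian cells recorded by automated patch clamp (QPatch 48) at room temperature.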

Hepatitis B virus [5] = assay: Antiviral activity against AAV-Hepatitis B virus infected in C57BL/6 mouse assessed as reduction in baseline HBV DNA production at 50 mg/kg, po qd measured after 7 days; format: functional; settings: time 7 day
Hepatitis B virus [6] = assay: Antiviral activity against AAV-Hepatitis B virus infected in C57BL/6 mouse assessed as reduction in baseline HBV DNA production at 50 mg/kg, po bid for 56 days followed by induction of compound washout period measured after 7 days; format: functional, organism-based; settings: time 63.0 day
Mus musculus [7] = assay: Effect on HBsAg level in C57BL/6 mouse infected with AAV-Hepatitis B virus at 50 mg/kg, po bid for 56 days followed by induction of compound washout period for 14 days; format: functional, organism-based; settings: time 70.0 day
Mus musculus [8] = assay: Effect on HBeAg level in C57BL/6 mouse infected with AAV-Hepatitis B virus at 50 mg/kg, po bid for 56 days followed by induction of compound washout period for 14 days; format: functional, organism-based; settings: time 70.0 day
[9] = Toxicity in C57BL/6 mouse infected with AAV-Hepatitis B virus assessed as change in ALT level at 50 mg/kg, po bid for 56 days followed by induction of compound washout period for 14 days; format: organism-based; settings: in vivo, 1680 h, time 70 day
[10] = Toxicity in C57BL/6 mouse infected with AAV-Hepatitis B virus assessed as change in body weight at 50 mg/kg, po bid for 56 days followed by induction of compound washout period for 14 days; format: organism-based; settings: in vivo, 1680 h, time 70 day

Chain of hERG (KCNH2) (Q12809 whole entry): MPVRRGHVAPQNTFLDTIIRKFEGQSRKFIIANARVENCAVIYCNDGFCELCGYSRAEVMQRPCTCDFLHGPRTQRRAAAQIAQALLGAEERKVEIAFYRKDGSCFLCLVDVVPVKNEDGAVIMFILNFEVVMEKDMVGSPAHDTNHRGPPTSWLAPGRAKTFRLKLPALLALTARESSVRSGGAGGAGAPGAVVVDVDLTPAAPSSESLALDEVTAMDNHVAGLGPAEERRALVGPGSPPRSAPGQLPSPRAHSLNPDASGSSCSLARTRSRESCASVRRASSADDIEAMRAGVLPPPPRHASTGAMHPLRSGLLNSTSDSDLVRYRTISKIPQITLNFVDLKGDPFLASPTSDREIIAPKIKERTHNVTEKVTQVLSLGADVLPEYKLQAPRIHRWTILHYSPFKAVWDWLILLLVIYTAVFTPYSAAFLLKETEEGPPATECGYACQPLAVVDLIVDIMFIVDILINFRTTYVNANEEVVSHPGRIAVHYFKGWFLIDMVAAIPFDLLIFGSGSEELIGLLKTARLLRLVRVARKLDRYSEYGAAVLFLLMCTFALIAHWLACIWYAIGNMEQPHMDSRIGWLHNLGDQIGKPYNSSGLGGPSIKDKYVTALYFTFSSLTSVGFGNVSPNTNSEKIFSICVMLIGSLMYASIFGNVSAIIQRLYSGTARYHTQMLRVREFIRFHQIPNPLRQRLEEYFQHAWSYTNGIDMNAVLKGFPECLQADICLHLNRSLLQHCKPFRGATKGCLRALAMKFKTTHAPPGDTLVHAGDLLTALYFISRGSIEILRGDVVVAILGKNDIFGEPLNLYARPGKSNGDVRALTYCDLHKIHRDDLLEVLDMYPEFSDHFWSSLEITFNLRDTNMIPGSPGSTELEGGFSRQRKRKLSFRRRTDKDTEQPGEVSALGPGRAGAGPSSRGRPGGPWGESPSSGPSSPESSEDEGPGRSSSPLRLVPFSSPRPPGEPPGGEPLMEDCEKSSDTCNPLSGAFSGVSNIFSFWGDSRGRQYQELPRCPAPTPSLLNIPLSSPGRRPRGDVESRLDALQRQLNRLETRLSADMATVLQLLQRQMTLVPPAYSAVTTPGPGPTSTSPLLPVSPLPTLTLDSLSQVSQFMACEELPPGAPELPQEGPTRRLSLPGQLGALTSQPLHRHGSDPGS

| SMILES | EC50 (Hepatitis B virus [1]) [nM] | further results |
| --- | --- | --- |
| C#CCNC(=O)C(=O)c1c(C)c(C(=O)Nc2ccc(F)c(C#N)c2)n(C)c1C | 2.88 | clearance [2]: 13.2 mL/min/kg |
| C#C[C@H](C)NC(=O)C(=O)c1c(C)c(C(=O)Nc2ccc(F)c(C#N)c2)n(C)c1C | 0.98 |  |
| C#CCNC(=O)C(=O)c1c(C)c(C(=O)Nc2ccc(F)c(F)c2)n(C)c1C | 2.6 | half-life at 1 µM [3]: > 60 min; half-life at 1 µM [4]: 40.4 min; clearance [2]: 78.2 mL/min/kg; inhibition at 10 µM (hERG (KCNH2)): 31.2% |
| C[C@@H](NS(=O)(=O)c1cn(C)c(C(=O)Nc2ccnc(Cl)c2)c1F)C(F)(F)F |  | Activity (Hepatitis B virus [5]): -2.5 log10IU/ml; Activity (Hepatitis B virus [6]): inactive; Activity (Mus musculus [7]): inactive; Activity (Mus musculus [8]): inactive; Activity [9]: Non-toxic; Activity [10]: Non-toxic |
| C#CC1(NC(=O)C(=O)c2c(C)c(C(=O)Nc3ccc(F)c(C#N)c3)n(C)c2C)CC(F)(F)C1 | 0.32 |  |
| C#CC1(NC(=O)C(=O)c2c(C)c(C(=O)Nc3ccc(F)c(C#N)c3)n(C)c2C)CCS(=O)(=O)CC1 | 3.51 |  |

Further molecules by falling EC50 (Hepatitis B virus [1]), results first:

| EC50 (Hepatitis B virus [1]) [nM] | SMILES | further results |
| --- | --- | --- |
| 2.65 | C#CCNC(=O)C(=O)c1c(C)c(C(=O)Nc2ccc(F)c(C(F)(F)F)c2)n(C)c1C |  |
| 2.11 | C#CC1(NC(=O)C(=O)c2c(C)c(C(=O)Nc3ccc(F)c(C#N)c3)n(C)c2C)CCOCC1 |  |
| 1.99 | C#CC1(NC(=O)C(=O)c2c(C)c(C(=O)Nc3ccc(F)c(C#N)c3)n(C)c2C)CCCC1 |  |
| 1.98 | C#CCNC(=O)C(=O)c1c(C)c(C(=O)Nc2ccc(F)c(C)c2)n(C)c1C | clearance [2]: 54.3 mL/min/kg |
| 1.49 | C#CC(C)(C)NC(=O)C(=O)c1c(C)c(C(=O)Nc2ccc(F)c(C#N)c2)n(C)c1C |  |
| 1.32 | C#C[C@@H](C)NC(=O)C(=O)c1c(C)c(C(=O)Nc2ccc(F)c(C#N)c2)n(C)c1C |  |
| 0.73 | C#CC1(NC(=O)C(=O)c2c(C)c(C(=O)Nc3ccc(F)c(C#N)c3)n(C)c2C)CCC1 |  |
| 0.45 | C#CC1(NC(=O)C(=O)c2c(C)c(C(=O)Nc3ccc(F)c(C#N)c3)n(C)c2C)CC1 |  |

Reference: ChEMBL document CHEMBL6092224, “The Discovery and Preclinical Profile of ALG-000184, a Prodrug of the Potent Hepatitis B Virus Capsid Assembly Modulator ALG-001075” (J Med Chem, 2024)
